The results in this text go back to ChEMBL document CHEMBL1649429, “Novel plasmid-encoded ceftazidime-hydrolyzing CTX-M-53 extended-spectrum beta-lactamase from Salmonella enterica serotypes Westhampton and Senftenberg” (Antimicrob Agents Chemother, 2009).

Substrate in data set [1]: CCN1CCN(C(=O)N[C@@H](C(=O)N[C@@H]2C(=O)N3[C@@H]2SC(C)(C)[C@@H]3C(=O)O)c2ccccc2)C(=O)C1=O
Kind of data set: (§1) Ratio of Kcat/Km for Salmonella enterica serotype Westhampton beta-lactamase CTX-M-53. To be noted: Salmonella enterica subsp. enterica serovar Westhampton. An outline of the steps:
(§2)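 CTX-M-53 was purified from E. coli DH5 carrying recombinant pCTX-M-53, grown in brain heart infusion with cefotaxime 2 µg/ml for 18 h at 37°C. Cells were sonicated in 20 mM MES-NaOH pH 6.0, and nucleic acids removed with spermine. The enzyme was purified by SP Sepharose ion exchange and Superose 12 gel filtration. Km and kcat were measured by computerized microacidimetry, three determinations each.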

Substrate in data set [2]: CC(=O)OCC1=C(C(=O)O)N2C(=O)[C@@H](NC(=O)Cc3cccs3)[C@H]2SC1
The data set is described as §1. As to conditions: Salmonella enterica subsp. enterica serovar Westhampton. An outline of the steps: as §2

Substrate in data set [3]: CO/N=C(\C(=O)N[C@@H]1C(=O)N2C(C(=O)O)=C(COC(N)=O)CS[C@H]12)c1ccco1
Described as §1. As to conditions: Salmonella enterica subsp. enterica serovar Westhampton. An outline of the steps: as §2

Substrate in data set [4]: CC(C)(O/N=C(\C(=O)N[C@@H]1C(=O)N2C(C(=O)[O-])=C(C[n+]3ccccc3)CS[C@H]12)c1csc(N)n1)C(=O)O
The data set is described as §1. As to conditions: Salmonella enterica subsp. enterica serovar Westhampton. An outline of the steps: as §2

Substrate in data set [5]: CO/N=C(\C(=O)N[C@@H]1C(=O)N2C(C(=O)O)=C(COC(C)=O)CS[C@H]12)c1csc(N)n1
Described as §1. To be noted: Salmonella enterica subsp. enterica serovar Westhampton. An outline of the steps:
as §2

Substrate in data set [6]: C[C@H]1[C@H](NC(=O)/C(=N\OC(C)(C)C(=O)O)c2csc(N)n2)C(=O)N1S(=O)(=O)O
The data set is described as §1. As to conditions: Salmonella enterica subsp. enterica serovar Westhampton. An outline of the steps:
as §2

Substrate in data set [7]: CC1(C)S[C@@H]2[C@H](NC(=O)Cc3ccccc3)C(=O)N2[C@H]1C(=O)O
The description is as §1. To be noted: Salmonella enterica subsp. enterica serovar Westhampton. An outline of the steps: as §2

Substrate in data set [8]: CO/N=C(\C(=O)N[C@@H]1C(=O)N2C(C(=O)[O-])=C(C[n+]3cccc4c3CCC4)CS[C@H]12)c1csc(N)n1
Described as §1. As to conditions: Salmonella enterica subsp. enterica serovar Westhampton. An outline of the steps: as §2

Substrate in data set [9]: CC1(C)S[C@@H]2[C@H](NC(=O)[C@H](N)c3ccc(O)cc3)C(=O)N2[C@H]1C(=O)O
The data set is described as §1. As to conditions: Salmonella enterica subsp. enterica serovar Westhampton. An outline of the steps: as §2

Substrate in data set [10]: CC1(C)S[C@@H]2[C@H](NC(=O)[C@H](C(=O)O)c3ccsc3)C(=O)N2[C@H]1C(=O)O
The data set is described as §1. To be noted: Salmonella enterica subsp. enterica serovar Westhampton. An outline of the steps:
as §2

Substrate in data set [11]: CCN1CCN(C(=O)N[C@@H](C(=O)N[C@@H]2C(=O)N3[C@@H]2SC(C)(C)[C@@H]3C(=O)O)c2ccccc2)C(=O)C1=O
The data set is described as follows: (§3) Activity of Salmonella enterica serotype Westhampton beta-lactamase CTX-M-53. To be noted: Salmonella enterica subsp. enterica serovar Westhampton. An outline of the steps:
as §2

Substrate in data set [12]: CC(=O)OCC1=C(C(=O)O)N2C(=O)[C@@H](NC(=O)Cc3cccs3)[C@H]2SC1
The description is as §3. To be noted: Salmonella enterica subsp. enterica serovar Westhampton. An outline of the steps:
as §2

Substrate in data set [13]: CO/N=C(\C(=O)N[C@@H]1C(=O)N2C(C(=O)O)=C(COC(N)=O)CS[C@H]12)c1ccco1
Described as §3. As to conditions: Salmonella enterica subsp. enterica serovar Westhampton. An outline of the steps: as §2

Substrate in data set [14]: CC(C)(O/N=C(\C(=O)N[C@@H]1C(=O)N2C(C(=O)[O-])=C(C[n+]3ccccc3)CS[C@H]12)c1csc(N)n1)C(=O)O
The description is as §3. To be noted: Salmonella enterica subsp. enterica serovar Westhampton. An outline of the steps: as §2

Substrate in data set [15]: CO/N=C(\C(=O)N[C@@H]1C(=O)N2C(C(=O)O)=C(COC(C)=O)CS[C@H]12)c1csc(N)n1
The data set is described as §3. As to conditions: Salmonella enterica subsp. enterica serovar Westhampton. An outline of the steps: as §2

Substrate in data set [16]: C[C@H]1[C@H](NC(=O)/C(=N\OC(C)(C)C(=O)O)c2csc(N)n2)C(=O)N1S(=O)(=O)O
The data set is described as §3. As to conditions: Salmonella enterica subsp. enterica serovar Westhampton. An outline of the steps:
as §2

Substrate in data set [17]: CC1(C)S[C@@H]2[C@H](NC(=O)Cc3ccccc3)C(=O)N2[C@H]1C(=O)O
The data set is described as §3. To be noted: Salmonella enterica subsp. enterica serovar Westhampton. An outline of the steps: as §2

Substrate in data set [18]: CO/N=C(\C(=O)N[C@@H]1C(=O)N2C(C(=O)[O-])=C(C[n+]3cccc4c3CCC4)CS[C@H]12)c1csc(N)n1
Described as §3. To be noted: Salmonella enterica subsp. enterica serovar Westhampton. An outline of the steps: as §2

Substrate in data set [19]: CC1(C)S[C@@H]2[C@H](NC(=O)[C@H](N)c3ccc(O)cc3)C(=O)N2[C@H]1C(=O)O
The description is as §3. As to conditions: Salmonella enterica subsp. enterica serovar Westhampton. An outline of the steps: as §2

Substrate in data set [20]: CC1(C)S[C@@H]2[C@H](NC(=O)[C@H](C(=O)O)c3ccsc3)C(=O)N2[C@H]1C(=O)O
The description is as §3. To be noted: Salmonella enterica subsp. enterica serovar Westhampton. An outline of the steps:
as §2

Substrate in data set [21]: CC(C)(O/N=C(\C(=O)N[C@@H]1C(=O)N2C(C(=O)[O-])=C(C[n+]3ccccc3)CS[C@H]12)c1csc(N)n1)C(=O)O
To be noted: Escherichia coli.

Substrate in data set [22]: C[C@H]1[C@H](NC(=O)/C(=N\OC(C)(C)C(=O)O)c2csc(N)n2)C(=O)N1S(=O)(=O)O
As to conditions: Escherichia coli.

Substrate in data set [23]: C[C@H]1[C@H](NC(=O)/C(=N\OC(C)(C)C(=O)O)c2csc(N)n2)C(=O)N1S(=O)(=O)O
To be noted: Escherichia coli. The source holds these as a separate data set.

Substrate in data set [24]: CC(C)(O/N=C(\C(=O)N[C@@H]1C(=O)N2C(C(=O)[O-])=C(C[n+]3ccccc3)CS[C@H]12)c1csc(N)n1)C(=O)O
As to conditions: Escherichia coli. The source holds these as a separate data set.

What is called Km is the substrate concentration at which the rate is half of its maximum. The kcat is the number of substrate molecules converted per active site and unit of time at saturation.

Substitutions are numbered along the chain they refer to.

B1: Extended-spectrum beta-lactamase CTX-M-53 (Salmonella enterica subsp. enterica serovar Westhampton), Q2XPY6 (protein)
chain: MVKKSLRQFTLMATATVTLLLGSVPLYAQTVDVQQKLAELEQQSGGRLGVALINTADNSQILYRADERFAMCSTSKVMAVAAVLKKSESEPNLLNQRVEIKKSDLVNYNPIAEKHVNGTMSLAELSAAALQYSDNVAMNKLIAHVGGPASVTAFARQLGDETFRLDRTEPTLNTAIPGDPRDTTSPRAMAQTLRNLTLGKALGDSQRAQLVTWMKGNTTGAASIQAGLPASWVVGDKTGSGGYGTTNDIAVIWPKDRAPLILVIYFTQPQPKAESRRDVLASAAKIVTDGL
B1: the kcat/Km was determined as 7.5e+06 M⁻¹ s⁻¹ in data set [1]; 1.64e+07 M⁻¹ s⁻¹ in data set [2]; 3.6e+06 M⁻¹ s⁻¹ in [3]; 100000 M⁻¹ s⁻¹ in data set [4]; 3.2e+06 M⁻¹ s⁻¹ in data set [5]; 300000 M⁻¹ s⁻¹ in data set [6]. Besides, the kcat/Km in data set [7] worked out at 1.35e+07 M⁻¹ s⁻¹; in data set [8], 5.7e+06 M⁻¹ s⁻¹; in [9], 2.1e+06 M⁻¹ s⁻¹; in data set [10] it was 500000 M⁻¹ s⁻¹. For the same protein, the Km in [11] stood at 12 µM; in data set [12] it was 122 µM; in data set [13] it was 80 µM; in data set [14], 174 µM; in [15] it was 180 µM; in [16], 14 µM. Moreover, the Km in data set [17] was 10 µM; in data set [18], 125 µM; in [19] it was 40 µM; in [20], 18 µM. In addition, the kcat in data set [11] stood at 90 s⁻¹; in [12], 2000 s⁻¹; in data set [13], 292 s⁻¹; in data set [14], 14 s⁻¹; in data set [15], 585 s⁻¹; in data set [16], 4 s⁻¹. Moreover, the kcat amounted to 135 s⁻¹ in [17], 710 s⁻¹ in data set [18], 85 s⁻¹ in data set [19] and 10 s⁻¹ in data set [20].

B2: Beta-lactamase CTX-M-16 (Escherichia coli), Q939N4 (protein)
chain: MVTKRVQRMMFAAAACIPLLLGSAPLYAQTSAVQQKLAALEKSSGGRLGVALIDTADNTQVLYRGDERFPMCSTSKVMAAAAVLKQSETQKQLLNQPVEIKPADLVNYNPIAEKHVNGTMTLAELSAAALQYSDNTAMNKLIAQLGGPGGVTAFARAIGDETFRLDRTEPTLNTAIPGDPRDTTTPRAMAQTLRQLTLGHALGETQRAQLVTWLKGNTTGAASIRAGLPTSWTAGDKTGSGGYGTTNDIAVIWPQGRAPLVLVTYFTQPQQNAESRRDVLASAARIIAEGL
On to B2, for which the kcat/Km in [21] was found to be 0.04 s⁻¹. The Km in [22] turned out to be 17 µM.

B3: Beta-lactamase CTX-M-27 (Escherichia coli), Q840M4 (protein)
chain: B2 chain with A234V
On to B3, for which the Km in data set [23] was 17 µM. Besides, the kcat/Km in data set [24] amounted to 0.01 s⁻¹.
